For data set [1], the system named is Plasmodium berghei. Put plainly: Antimalarial activity against Plasmodium berghei infected in Swiss mouse assessed as survival at 50 mg/kg, ip qd administered for 4 days measured on day 4 post last dose. The note with it: route intraperitoneal. The class given is functional.
A short description of data set [2]: Resistance index, ratio of IC50 for chloroquine/pyrimethamine-resistant Plasmodium falciparum K1 to IC50 for erythrocytic stage of chloroquine-sensitive Plasmodium falciparum NF54. The class given is functional. The essentials: (§1)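 Chloroquine/pyrimethamine-resistant K1 and drug-susceptible NF54 P. falciparum were grown in hypoxanthine-free RPMI 1640 with HEPES, NaHCO₃, neomycin and Albumax, in human A⁺ erythrocytes at 2.5% haematocrit and 0.3% parasitaemia. DMSO stocks were 10 mg/mL, tested in eleven 3-fold dilutions under 4% CO₂/3% O₂/93% N₂. ³H-hypoxanthine was added at 48 h, then 24 h more before filter harvest. IC₅₀ is the mean of two assays; RI = K1/NF54 IC₅₀.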

For data set [3], the system named is Plasmodium berghei. The data set is described as follows: Antimalarial activity against Plasmodium berghei infected in Swiss mouse assessed as reduction in parasitemia at 50 mg/kg, ip qd administered for 4 days measured on day 4 post last dose by FACS analysis relative to control. On the set-up: scale not given: the % may be the effect or the level left. The following applies: route intraperitoneal. The class given is functional. The procedure, abridged: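 Plasmodium berghei-infected mice, standard '4 Day Test'. Parasitaemia measured by FACS. Activity is the difference between mean percent parasitaemia of control (n = 5 mice) and treated groups, expressed as a percentage of control.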

For another data set, the system named is L6. Put plainly: Cytotoxicity against rat L6 cells after 70 hrs by Alamar Blue assay. The class given is functional, cell-based. The following applies: L6, 70 h. The procedure, abridged: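 Rat skeletal myoblast L6 cells, 4000 per well, in RPMI 1640 with 1% L-glutamine and 10% fetal bovine serum. Eleven 3-fold serial drug dilutions were tested. Alamar Blue was added for a final 2 h. Fluorescence was read at excitation 536 nm and emission 588 nm. IC₅₀ is the mean of two independent assays.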
On the technique in general: The colour change of resazurin is a common sign of viable cells or microbes.

For data set [4], the system named is Plasmodium falciparum. The data set is described as follows: Antimalarial activity against erythrocytic stage of chloroquine-sensitive Plasmodium falciparum NF54 after 48 hrs by [3H]-hypoxanthine incorporation assay. The class given is functional, organism-based. The essentials: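 ³H-hypoxanthine incorporation against P. falciparum NF54. DMSO stocks at 10 mg/mL were added to cultures in hypoxanthine-free RPMI 1640 with HEPES, NaHCO₃, neomycin and Albumax, using human A⁺ red cells at 2.5% haematocrit and 0.3% parasitaemia. Eleven 3-fold serial dilutions were tested. Incubation was under 4% CO₂/3% O₂/93% N₂. ³H-hypoxanthine was added after 48 h, followed by a further 24 h. Cells were harvested onto glass-fibre filters. IC₅₀ is the mean of two independent assays.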

Data set [5] in a line: Binding affinity to haematin assessed as inhibition of beta-haematin formation after 5 to 6 hrs by pyridine-ferrichrome-based method. The procedure, abridged:
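Detergent (NP-40) mediated β-haematin formation assay, run manually. Compounds came from 20, 2 and 0.4 mM DMSO stocks, tested at 0–1000 µM final. Haematin was 100 µM final in 0.5 M acetate buffer, pH 4.8. Incubation was 5–6 h at 37 °C. Read-out used the pyridine-ferrichrome method with UV–vis absorbance. IC₅₀ came from sigmoidal dose–response fits.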

A short description of data set [6]: Selectivity index, ratio of IC50 for rat L6 cells to IC50 for chloroquine/pyrimethamine-resistant Plasmodium falciparum K1. The class given is toxicity, cell-based. The following applies: read-out: Ratio IC50.
Data set [7] can be described thus: Selectivity index, ratio of IC50 for rat L6 cells to IC50 for erythrocytic stage of chloroquine-sensitive Plasmodium falciparum NF54. The class given is toxicity, cell-based. The note with it: read-out: Ratio IC50. The essentials:
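Selectivity index is the L6 cytotoxicity IC₅₀ divided by the NF54 antiplasmodial IC₅₀. Each IC₅₀ is the mean of two independent assays.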

For data set [8], the system named is Plasmodium falciparum. Put plainly: Antimalarial activity against erythrocytic stage of chloroquine/pyrimethamine-resistant Plasmodium falciparum K1 after 48 hrs by [3H]-hypoxanthine incorporation assay. The class given is functional, organism-based. The procedure, abridged:
as §1

Each structure is given as a SMILES string.

As a reminder, the IC50 is the midpoint of a concentration-inhibition curve. Consider `CC(C)(CNC(=O)Nc1ccccc1)CNc1nc2ccc(Cl)cc2c2[nH]c3ccccc3c12`, for which, in the data set on Plasmodium berghei [1], the Survival worked out at 4 days. Moreover, in [2], the Ratio IC50 was 1.6. Moreover, the Activity in the data set with Plasmodium berghei [3] was determined as 38%. Further, the concentration for half-maximal inhibition (IC50) worked out at 4000 nM in the data set with L6, 10.6 nM in the data set with Plasmodium falciparum [4], 11700 nM in [5] and 16.9 nM with Plasmodium falciparum [8]. The selectivity ratio in data set [6] was found to be 236; in data set [7] it was 378.
`CN(C)CCCNc1nc2ccccc2c2[nH]c3ccccc3c12`: the Ratio IC50 in data set [2] amounted to 2.66. For the same compound, the IC50 with L6 stood at 606 nM; with Plasmodium falciparum [4], 9.4 nM; in data set [5], 83600 nM; in the data set with Plasmodium falciparum [8], 25.1 nM. For the same compound, the selectivity ratio in [6] amounted to 24.1; in data set [7], 64.3.
Take `O=C(NCCCNc1nc2ccc(F)cc2c2[nH]c3ccccc3c12)Nc1ccccc1`: the Ratio IC50 in data set [2] stood at 1.9. In addition, the half-inhibitory concentration (IC50) in the data set on L6 came out at 1500 nM; in the data set on Plasmodium falciparum [4], 25.7 nM; in [5], 22700 nM; in the data set on Plasmodium falciparum [8] it was 49.2 nM. In addition, the selectivity ratio in data set [6] was 30.6; in [7], 58.5.
On to `NCCCNc1nc2ccccc2c2[nH]c3ccccc3c12`, for which the Ratio IC50 in data set [2] was 6. Also, the IC50 in the data set with L6 amounted to 627 nM; in the data set on Plasmodium falciparum [4], 13.7 nM; in [5] it was 116000 nM; in the data set with Plasmodium falciparum [8], 82.7 nM. The selectivity ratio in [6] came out at 7.6; in [7] it was 45.8.
`CC(C)(CN)CNc1nc2ccc(Cl)cc2c2[nH]c3ccccc3c12`: the Ratio IC50 in data set [2] is 2. The half-inhibitory concentration (IC50) turned out to be 1840 nM in the data set with L6, 25.5 nM with Plasmodium falciparum [4], 20700 nM in data set [5] and 51 nM with Plasmodium falciparum [8]. In addition, the selectivity ratio worked out at 36.1 in [6] and 72.1 in data set [7].
For `NCCCCCNc1nc2ccccc2c2[nH]c3ccccc3c12`, the Ratio IC50 in [2] stood at 2. The IC50 with L6 amounted to 816 nM; in the data set with Plasmodium falciparum [4] it was 12.6 nM; in [5] it was 81000 nM; with Plasmodium falciparum [8] it was 25.1 nM. For the same compound, the selectivity ratio in data set [6] was found to be 32.5; in data set [7] it was 64.8.
For `Cc1ccc2nc(NCCCNC(=O)Nc3ccccc3)c3c4ccccc4[nH]c3c2c1`, the Ratio IC50 in [2] stood at 1.8. Besides, the IC50 in the data set on L6 was determined as 966 nM; in the data set on Plasmodium falciparum [4] it was 23.6 nM; in [5], 17200 nM; in the data set on Plasmodium falciparum [8], 42.5 nM. Also, the selectivity ratio came to 22.7 in data set [6] and 40.9 in [7].
Consider `S=C(NCCCNc1nc2ccccc2c2[nH]c3ccccc3c12)Nc1ccccc1`, for which the Ratio IC50 in data set [2] came to 2.1. The IC50 was 249 nM with L6, 23.5 nM in the data set with Plasmodium falciparum [4], 18500 nM in data set [5] and 49.3 nM with Plasmodium falciparum [8]. Further, the selectivity ratio in [6] is 5.1; in data set [7], 10.6.
Regarding `NCCCCCCNc1nc2ccccc2c2[nH]c3ccccc3c12`, in data set [2], the Ratio IC50 was 6. For the same compound, the half-maximal inhibitory concentration (IC50) was 1180 nM with L6, 15 nM with Plasmodium falciparum [4], 49600 nM in [5] and 90.2 nM in the data set with Plasmodium falciparum [8]. Also, the selectivity ratio stood at 13.1 in data set [6] and 78.8 in [7].
In the case of `NCCCNc1nc2ccc(Cl)cc2c2[nH]c3ccccc3c12`, the Ratio IC50 in data set [2] came out at 10.9. Moreover, the half-inhibitory concentration (IC50) with L6 is 1120 nM; in the data set with Plasmodium falciparum [4], 6.2 nM; in data set [5], 12400 nM; in the data set on Plasmodium falciparum [8] it was 67.7 nM. The selectivity ratio in data set [6] came out at 16.6; in data set [7], 181.
As for `O=C(NCCCNc1nc2ccc(Br)cc2c2[nH]c3ccccc3c12)Nc1ccccc1`, in [2], the Ratio IC50 came to 1.6. The half-inhibitory concentration (IC50) in the data set with L6 was 1280 nM; with Plasmodium falciparum [4] it was 22.5 nM; in [5], 13900 nM; with Plasmodium falciparum [8], 36.9 nM. For the same compound, the figures for the selectivity ratio in data set [6] and in data set [7] were 34.7 and 56.9, respectively.
As to `O=C(NCCCNc1nc2ccccc2c2[nH]c3ccccc3c12)Nc1ccccc1`, the Ratio IC50 in [2] was 22.4. For the same compound, the IC50 with L6 stood at 1150 nM; with Plasmodium falciparum [4], 2.4 nM; in [5], 23900 nM; with Plasmodium falciparum [8] it was 53.7 nM. The selectivity ratio in data set [6] is 21.5; in [7], 480.
Consider `O=C(NCCCCCCNc1nc2ccccc2c2[nH]c3ccccc3c12)Nc1ccccc1`, for which the Ratio IC50 in data set [2] was 1.1. For the same compound, the IC50 with L6 came out at 862 nM; in the data set on Plasmodium falciparum [4], 22.1 nM; in [5], 16200 nM; in the data set on Plasmodium falciparum [8], 24.4 nM. The selectivity ratio amounted to 35.3 in data set [6] and 39 in data set [7].
In the case of `O=S(=O)(NCCCNc1nc2ccccc2c2[nH]c3ccccc3c12)c1ccccc1`, the Ratio IC50 in [2] came to 1.3. Also, the IC50 in the data set on L6 was determined as 811 nM; in the data set on Plasmodium falciparum [4], 72 nM; in [5], 24200 nM; in the data set with Plasmodium falciparum [8], 92.9 nM. The results for the selectivity ratio in [6] and in data set [7] were 8.7 and 11.3, respectively.
Take `O=C(NCCCNc1nc2ccc(Cl)cc2c2[nH]c3ccccc3c12)Nc1ccccc1`: the Ratio IC50 in data set [2] was 1.9. The IC50 with L6 came out at 2570 nM; in the data set with Plasmodium falciparum [4], 27 nM; in data set [5], 14400 nM; in the data set with Plasmodium falciparum [8], 50 nM. Further, the selectivity ratio in [6] turned out to be 51.4; in [7] it was 95.1.

Source of the values: ChEMBL document CHEMBL3259682, “Synthesis, β-haematin inhibition, and in vitro antimalarial testing of isocryptolepine analogues: SAR study of indolo[3,2-c]quinolines with various substituents at C2, C6, and N11” (Bioorg Med Chem, 2014).
